An excerpt weighted towards active compounds, which were near 1.8% of everything screened.
TDP2 inh: human TDP2 enzyme inhibitors, primary screen, biochemical, epi absorbance, recombinant enzyme; Tyrosyl-DNA phosphodiesterase 2 (Homo sapiens), O95551; T5PNP hydrolysis, p-nitrophenol absorbance 415 nm; inhibition, % at 12.8 µM; hit rate 0.34% among 370,000; AID 720702, 2013;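 active means inhibition above the mean of all tested compounds plus 3 SD, set per campaign, cut at about 25% in these data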;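 further: 0% = DMSO with enzyme and 100% = buffer with substrate but no TDP2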
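Test system: Human TDP2 enzyme | Reagent: 5 mM T5PNP | Compound dosing: 12.8 µM single point, 1% DMSO | Incubation: Enzyme reaction with compound for 2 h at 37 °C | Technique: p-Nitrophenol epi absorbance | Read-out: % inhibition relative to enzyme-containing and enzyme-free wells | Benchmarks: High control without enzyme, low control DMSO plus TDP2 | Replicates: Singlicate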
LEDGF integ inh: blockers of LEDGF/p75-dependent integrase strand transfer – biochemical, TR-FRET, high throughput, primary screen | HIV-1 integrase (with human LEDGF/p75) | inhibition, % at 3.7 µM | TR-FRET IN-LEDGF/p75 DNA integration, Eu/Cy5 | AID 743269, 2014 | hit rate 0.64% among 370,000;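 active means inhibition above the screen-wide mean plus 3 SD, cut at about 13% in these data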;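 further: signal is the Cy5 over europium emission ratio at 671 and 618 nm; 0% = plate median of compound wells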
NSD2 HMT inh: NSD2 histone methyltransferase inhibitors, primary screen, biochemical, AlphaScreen, single concentration, set 2; Histone-lysine N-methyltransferase NSD2 (Homo sapiens), O96028; NSD2 peptide methylation, 120 min; inhibition, % at 12.5 µM; hit rate 0.54% among 310,000; in the data active means inhibition above about 50%
Target sequence (O96028 whole entry, looked up): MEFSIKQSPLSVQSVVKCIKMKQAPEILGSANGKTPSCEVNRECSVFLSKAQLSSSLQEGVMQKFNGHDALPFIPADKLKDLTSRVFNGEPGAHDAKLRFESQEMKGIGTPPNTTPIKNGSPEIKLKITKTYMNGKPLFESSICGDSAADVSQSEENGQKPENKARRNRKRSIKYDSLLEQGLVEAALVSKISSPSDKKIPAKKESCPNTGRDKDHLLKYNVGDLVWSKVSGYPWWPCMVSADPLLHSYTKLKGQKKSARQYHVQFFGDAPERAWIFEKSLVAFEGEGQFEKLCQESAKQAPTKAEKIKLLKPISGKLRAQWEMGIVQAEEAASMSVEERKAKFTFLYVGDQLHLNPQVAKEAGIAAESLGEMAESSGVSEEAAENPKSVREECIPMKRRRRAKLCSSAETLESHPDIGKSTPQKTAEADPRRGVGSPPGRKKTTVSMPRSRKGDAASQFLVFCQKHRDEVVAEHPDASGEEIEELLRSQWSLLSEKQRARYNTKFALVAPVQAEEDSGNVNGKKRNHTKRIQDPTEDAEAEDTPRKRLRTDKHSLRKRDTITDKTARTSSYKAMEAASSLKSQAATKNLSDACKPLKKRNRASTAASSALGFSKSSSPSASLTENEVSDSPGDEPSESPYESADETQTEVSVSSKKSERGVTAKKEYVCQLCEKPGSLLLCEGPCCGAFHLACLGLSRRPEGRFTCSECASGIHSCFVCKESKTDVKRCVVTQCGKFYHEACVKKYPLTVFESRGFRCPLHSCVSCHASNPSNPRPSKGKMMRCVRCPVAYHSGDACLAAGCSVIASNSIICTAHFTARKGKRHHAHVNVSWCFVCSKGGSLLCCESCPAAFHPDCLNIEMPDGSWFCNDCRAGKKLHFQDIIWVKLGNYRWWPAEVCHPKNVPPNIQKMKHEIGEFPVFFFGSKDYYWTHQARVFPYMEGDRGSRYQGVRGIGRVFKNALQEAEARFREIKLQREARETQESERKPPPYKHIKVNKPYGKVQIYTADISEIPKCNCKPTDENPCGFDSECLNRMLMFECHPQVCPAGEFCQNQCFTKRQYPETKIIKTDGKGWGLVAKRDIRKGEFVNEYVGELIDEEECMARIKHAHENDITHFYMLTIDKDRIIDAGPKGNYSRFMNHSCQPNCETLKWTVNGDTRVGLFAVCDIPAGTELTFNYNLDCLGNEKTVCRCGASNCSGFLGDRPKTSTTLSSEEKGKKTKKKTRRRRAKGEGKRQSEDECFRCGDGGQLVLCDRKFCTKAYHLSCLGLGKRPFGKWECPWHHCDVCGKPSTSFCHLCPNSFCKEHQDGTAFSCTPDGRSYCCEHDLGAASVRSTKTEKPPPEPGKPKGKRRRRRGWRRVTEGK
UHRF1 binding: UHRF1 methylated DNA binding inhibitors, primary screen, counter-screen for MBD2 inhibitor project, biochemical, TR-FRET, human UHRF1, single concentration | E3 ubiquitin-protein ligase UHRF1 (Homo sapiens), Q96T88 | UHRF1 binding to methylated oligo | inhibition, % at 4.4 µM | hit rate 0.75% among 370,000; in the data active means inhibition above about 21%;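 further: UHRF1 SRA domain binding a hemimethylated CpG hairpin DNA probe; 0% = median of test compound wells and 100% = reference inhibitor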
MBD2 inh: inhibitors of MBD2 binding to methylated DNA, primary screen, biochemical, TR-FRET, DNA-binding domain, human | Methyl-CpG-binding domain protein 2 (Homo sapiens), Q9UBB5 | MBD2 binding to methylated oligonucleotide | inhibition, % at 4.4 µM | hit rate 0.31% among 370,000; in the data active means inhibition above about 13%
CASP6 VEID inh: human caspase-6 inhibitors, primary screen, biochemical, VEID-R110 fluorescence, single point, set 2. hit rate 0.53% among 350,000. purified caspase-6, Z-VEID-R110 cleavage fluorescence. AID 686996, 2013. P55212. inhibition, % at 12.5 µM;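 active means mean inhibition across replicates at least about 35%, with every replicate also reaching that limit, limit read from the data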;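 further: 0% = median of neutral control wells and 100% = no fluorescence left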
Active calls of the source: *; / = no result shown.

SMILES | TDP2 inh | LEDGF integ inh | NSD2 HMT inh | UHRF1 binding | MBD2 inh | CASP6 VEID inh
CC[C@@]12C(=O)N(c3ccccc3)C(=O)N1[C@H](c1cccc(C)c1)[C@@H]1C(=O)N(Cc3ccccc3)C(=O)[C@@H]12 | 11.0 | 9.8 | / | 24.0* | 7.3 | 0.3
CC(=O)c1ccc(OCc2cn(CC(=O)c3ccc(O)cc3)nn2)cc1 | 2.1 | 3.9 | / | 21.5* | 3.6 | 3.2
O=C(C[C@@H]1C=C[C@@H](NC(=O)CN2CCOCC2)[C@H](CO)O1)NCCc1ccncc1 | / | / | / | / | / | 1.9
CCOc1cccc(C=NNc2ccc(S(=O)(=O)Nc3ccccc3C(=O)O)cc2[N+](=O)[O-])c1O | -3.6 | -1.8 | 1.8 | -2.6 | -4.1 | 7.0
Cc1cccc(C(=O)NCC(c2ccco2)N2CCc3ccccc32)c1 (centres undefined) | 12.7 | -1.0 | 2.9 | -0.9 | 0.7 | 11.4
Cc1ccc(NC(=O)COC(=O)c2ccc([N+](=O)[O-])s2)c(C)c1 | 10.4 | -0.8 | 0.3 | -0.9 | 4.0 | 0.8
CC1CCCCC1NC(=O)COC(=O)c1ccc([N+](=O)[O-])o1 (centres undefined) | 8.1 | 1.1 | / | -5.7 | -4.9 | 48.1*
CSc1ccc(S(=O)(=O)NCC(=O)OC(C)C(=O)NCc2ccccc2)cc1[N+](=O)[O-] (centres undefined) | 9.8 | 0.3 | 0.2 | 26.8* | 1.7 | 0.6
Cc1ccc(S(=O)(=O)N(C)C[C@H]2OCCCC[C@@H](C)Oc3ccc(NS(=O)(=O)c4cn(C)cn4)cc3C(=O)N([C@@H](C)CO)C[C@@H]2C)cc1 | / | / | / | / | / | -11.7
O=C(NC1CCN(C(=O)Nc2ccccc2)CC1)C1CCCCC1 | 9.4 | 3.5 | / | 2.4 | -2.5 | /
CC(C)CNC(=O)C(=O)NC1CCCC1 | 0.8 | 3.3 | / | 21.0* | 5.0 | /
CCCCCc1nnc(NC(=O)c2ccc3nc[nH]c3c2)s1 | -3.9 | -1.7 | 2.9 | 57.5* | 2.4 | 20.9
CN(C)c1ccc(/C=N\NC(=S)SCN2C(=O)C3CCC(C)(C2=O)C3(C)C)cc1 (centres undefined) | -3.9 | -2.5 | 0.6 | -2.4 | -3.4 | /
CC(=O)c1ccc(NC(=O)COC(=O)c2ccccc2Sc2ccccc2C#N)cc1 | -4.0 | -2.9 | -3.3 | -1.8 | -2.6 | -1.4
O=C(C[C@H]1C=C[C@H](NC(=O)CC2CC2)[C@H](CO)O1)NCc1ccccc1 | / | / | / | / | / | 1.5
COc1cc(C(=O)OCC(=O)c2cc(C)n(CC3CCCO3)c2C)cc(OC)c1C (centres undefined) | 2.9 | -1.1 | 9.3 | 20.9* | 4.4 | 4.5
Cc1cccc(N/C=C(\[N+](=O)[O-])S(=O)(=O)c2ccccc2)c1C | 5.3 | -0.5 | -4.7 | 49.6* | -3.1 | /
Cc1ccccc1/C=N/Nc1ccnc2cc(Cl)ccc12 | 9.0 | 3.7 | -0.5 | -4.2 | -3.2 | -4.0
O=C(NCC(c1ccco1)N1CCc2ccccc21)c1cccc([N+](=O)[O-])c1 (centres undefined) | -0.8 | 0.7 | 7.2 | -1.8 | 5.2 | 63.3*
COc1cc(C)ccc1OCC(=O)OCC(=O)c1cc(C)n(CC2CCCO2)c1C (centres undefined) | -2.7 | -1.7 | 3.4 | -1.6 | -2.5 | 4.8
Cc1ccc(CCNC(=O)C2CCN(S(=O)(=O)c3ccc4nc5c(c(C(=O)O)c4c3)CCCC5)CC2)cc1 | -12.7 | 0.1 | -1.2 | 1.3 | -2.9 | 62.1*
Cc1cccc(CSC2=NCCN2C(=O)c2ccc(Br)o2)c1 | 6.0 | 2.2 | / | 45.9* | -5.5 | -1.2
COc1ccccc1NC(=O)N[C@@H]1CC[C@H](CCNC(=O)Cc2ccccn2)O[C@@H]1CO | / | / | / | / | / | -2.2
O=C(c1cccnc1)N1CC2(C1)[C@@H](c1ccccc1)[C@@H](CO)N2Cc1cccnc1 | / | / | / | / | / | 5.5
CCc1ccc(NC(=O)C(C)Sc2nc(-c3ccco3)c(C#N)c(=O)[nH]2)cc1 (centres undefined) | 23.5 | 8.1 | 17.8 | 1.4 | 2.3 | 46.0*
SMILES | TDP2 inh | LEDGF integ inh | NSD2 HMT inh | UHRF1 binding | MBD2 inh | CASP6 VEID inh
COc1cc(OC)c(NC2=CC(=O)C(=O)c3ccccc32)cc1Cl | 3.9 | 3.0 | 28.8 | -0.6 | -0.2 | 9.1
CN1C[C@@H](O)COC[C@H]2O[C@H](CC(=O)N3CCN(c4ccccc4)CC3)CC[C@@H]21 | / | / | / | / | / | 1.7
O=C1NC(=Nc2ccc(O)cc2)S/C1=C/c1ccco1 | -1.7 | -0.2 | -1.6 | 1.0 | 3.6 | 39.3*
O=C(NCc1ccc(F)cc1)c1ccc(NC(=O)C2CCCO2)cc1 (centres undefined) | 22.7 | -1.4 | 6.1 | 38.1* | 1.6 | -0.6
CN(C)C(=O)c1cccc(-c2ccc3n(c2=O)C[C@@H]2N[C@H]3[C@H](C(=O)NC3CCC3)[C@H]2CO)c1 | / | / | / | / | / | 3.2
CNC(=O)c1cccc2cccc(Sc3ccccc3C(=O)O)c12 | 3.6 | -0.4 | -2.1 | 29.0* | -3.1 | -0.7
CC1CN(S(=O)(=O)c2ccc(C(=O)Nc3ccc(S(=O)(=O)Nc4ncccn4)cc3)cc2)CC(C)O1 (centres undefined) | -1.5 | -4.5 | / | 36.0* | 1.2 | -2.5
O=C(O)c1cccc(S(=O)(=O)NCc2cccs2)c1 | 8.8 | -1.1 | -0.4 | -1.2 | -4.2 | /
CC[n+]1c(/C=C/C=C/N(C(C)=O)c2ccccc2)sc2ccccc21 | 4.7 | 16.8* | 25.3 | -19.9 | -8.4 | /
COc1cccc(C#Cc2ccc3c(c2)O[C@H](CN(C)S(=O)(=O)c2ccccc2F)[C@H](C)CN([C@H](C)CO)S3(=O)=O)c1 | -12.1 | 6.7 | / | 20.7* | -5.1 | -4.9
CN1C2CCC1/C(=C\c1ccc(F)cc1)C(=O)/C2=C/c1ccc(F)cc1 | 5.7 | 2.5 | 7.6 | -2.0 | -5.4 | /
COc1ccc(-c2nc(NC(=O)c3ccccc3)sc2-c2ccc([N+](=O)[O-])cc2)cc1 | -12.1 | -0.1 | -2.4 | 6.4 | 5.5 | -7.5
COc1cc2c(cc1OC)C(C(=O)N(C)Cc1ccccc1)C(c1cccnc1)N(C)C2=O (centres undefined) | -5.4 | 2.8 | -2.7 | 38.2* | 3.5 | 2.3
O=C(N/N=C\C=C\c1ccc2c(c1)OCO2)c1cccnc1 | -12.5 | -2.1 | 10.6 | 32.7* | -3.8 | 2.8
O=C(O)c1ccc(N2C(=O)c3cccc4c(C(=O)O)ccc(c34)C2=O)cc1 | -3.3 | 3.4 | 2.7 | 24.3* | 5.8 | 53.4*
CN(C(=S)Nc1ccc(Oc2ccccc2)cc1)c1ccc(O)cc1 | 7.2 | 1.6 | 0.4 | -7.2 | -4.5 | /
CCCN1[C@H](C(=O)NCC)[C@@H](CO)[C@@H]2Cn3c(ccc(-c4ccc(C(=O)N(C)C)cc4)c3=O)[C@@H]21 | / | / | / | / | / | 10.7
C[C@@H]1CCCCO[C@@H](CN(C)C(=O)Nc2ccc3c(c2)OCO3)[C@@H](C)CN([C@H](C)CO)C(=O)c2cc(NS(=O)(=O)c3ccccc3)ccc2O1 | / | / | / | / | / | 1.8
CCC(C)Nc1nc(CN2CCOCC2)nc2sc3c(c12)CCC3 (centres undefined) | 3.6 | 0.5 | 1.7 | 0.7 | -1.2 | /

Source: PubChem BioAssay (several laboratories)
